Compound activity deposited in PubChem by The Scripps Research Institute Molecular Screening Center.
MBD2 DNA inh = MBD2-methylated oligo binding inhibition; Q9UBB5; TR-FRET, MBD2 binding to methylated oligonucleotide; inhibition, % at 4.4 µM; actives 0.31% (n = 370,000); AID 686964; in the data active = inhibition above about 13%
Target sequence (Q9UBB5 whole entry, looked up): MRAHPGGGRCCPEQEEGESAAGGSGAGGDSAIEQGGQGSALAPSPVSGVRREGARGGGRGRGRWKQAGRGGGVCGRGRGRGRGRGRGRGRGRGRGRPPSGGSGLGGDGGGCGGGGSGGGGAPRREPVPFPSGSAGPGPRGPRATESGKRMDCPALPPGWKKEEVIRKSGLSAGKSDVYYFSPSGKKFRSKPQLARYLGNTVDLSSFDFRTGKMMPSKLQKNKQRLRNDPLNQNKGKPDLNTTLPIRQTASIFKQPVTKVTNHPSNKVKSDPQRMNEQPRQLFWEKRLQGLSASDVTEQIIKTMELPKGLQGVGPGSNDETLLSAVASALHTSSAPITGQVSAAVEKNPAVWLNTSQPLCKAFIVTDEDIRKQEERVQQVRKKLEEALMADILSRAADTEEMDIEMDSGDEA
LEDGF integ inh = blocks HIV-1 LEDGF/p75-dependent DNA integration; TR-FRET IN-LEDGF/p75 DNA integration, Eu/Cy5; inhibition, % at 3.7 µM; actives 0.64% (n = 370,000); AID 743269;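 active = inhibition above the screen-wide mean plus 3 SD, cut at about 13% in these data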;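 note: signal is the Cy5 over europium emission ratio at 671 and 618 nm; 0% = plate median of compound wells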
UHRF1 MBD2 ctr = human UHRF1 methylated DNA binding inhibitors | AID 687016 | Q96T88 | actives 0.75% (n = 370,000) | UHRF1 binding to methylated oligo, TR-FRET | inhibition, % at 4.4 µM; in the data active = inhibition above about 21%;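 note: UHRF1 SRA domain binding a hemimethylated CpG hairpin DNA probe; 0% = median of test compound wells and 100% = reference inhibitor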
TDP2 inh = TDP2 (human) inhibition, absorbance primary screen; O95551; recombinant TDP2, T5PNP hydrolysis, p-nitrophenol absorbance 415 nm; inhibition, % at 12.8 µM; actives 0.34% (n = 370,000); AID 720702;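 active = inhibition above the mean of all tested compounds plus 3 SD, set per campaign, cut at about 25% in these data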;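 note: 0% = DMSO with enzyme and 100% = buffer with substrate but no TDP2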
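Test system: Human TDP2 enzyme | Reagent: 5 mM T5PNP | Compound dosing: 12.8 µM single point, 1% DMSO | Incubation: Enzyme reaction with compound for 2 h at 37 °C | Technique: p-Nitrophenol epi absorbance | Read-out: % inhibition relative to enzyme-containing and enzyme-free wells | Benchmarks: High control without enzyme, low control DMSO plus TDP2 | Replicates: Singlicate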
Rin1 Abl inh = blocks binding of human Rin1 to Abl; P00519+Q13671; TR-FRET Rin1/Abl binding, biochemical; inhibition, % at 7.35 µM; actives 0.4% (n = 360,000); AID 588664; in the data active = inhibition above about 5%, passing the limit was not always enough
IN multimer act = counter-screen for LEDGF/p75 integration inhibitors: HIV-1 integrase multimerization activators; TR-FRET HIV-1 integrase multimerization, biochemical; actives 17% (n = 2,000); activation, % at 7.7 µM; shares compounds with LEDGF integ inh; in the data active = activation above about 8.9%
TRFRET interf = counter-screen for LEDGF/p75 integration inhibitors: TR-FRET optical interference; AID 1053135; inhibition, % at 7.7 µM; TR-FRET optical interference counterscreen, HIV-1 IN multimerization; shares compounds with LEDGF integ inh; 2,000 tested, under 10 active;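 active = inhibition above the mean over all tested compounds plus 3 SD, which no compound reached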;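 note: 0% = integrase with antibodies and DMSO and 100% = antibodies without integrase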
IN-LEDGF confirm = LEDGF/p75-dependent HIV-1 integration inhibition, confirmation | shares compounds with LEDGF integ inh | TR-FRET LEDGF/p75-dependent HIV-1 integration, biochemical | inhibition, % at 3.7 µM | actives 36% (n = 2,000) | AID 1053136; in the data active = inhibition above about 14%
* hit, by the source's call. This is a sample that favours compounds with a hit; in the whole collection about 1.9% have one here.

Results for CC(C)[C@H](NC(=O)c1ccc(Cl)c(Cl)c1)C(=O)N1CCC[C@H]1C(=O)NCCc1ccccc1Cl ?
MBD2 DNA inh: 0; LEDGF integ inh: 1; UHRF1 MBD2 ctr: -1; TDP2 inh: -1

What do the screens show for `Cc1c(C(=O)NCc2cccc([N+](=O)[O-])c2)sc(=O)n1Cc1ccccc1F`?
MBD2 DNA inh: 6; LEDGF integ inh: -3; UHRF1 MBD2 ctr: 0; TDP2 inh: 3; Rin1 Abl inh: -2

Results for Cc1cccn2c(=O)c3cc(C#N)c(=NC(=O)c4ccccc4)n(Cc4ccco4)c3nc12 ?
MBD2 DNA inh: 0; LEDGF integ inh: 16*; UHRF1 MBD2 ctr: 6; TDP2 inh: -14; Rin1 Abl inh: -2; IN multimer act: -3; TRFRET interf: 15; IN-LEDGF confirm: 26*

What do the screens show for `COc1ccccc1CNS(=O)(=O)c1ccc(-n2cccn2)cc1`?
MBD2 DNA inh: 2; LEDGF integ inh: 2; UHRF1 MBD2 ctr: 0; TDP2 inh: -21; Rin1 Abl inh: 1

What do the screens show for `CC(NC(=O)Cc1ccccc1)c1ccccc1` (configuration not stated)?
MBD2 DNA inh: -5; LEDGF integ inh: 2; UHRF1 MBD2 ctr: -2; TDP2 inh: -9; Rin1 Abl inh: -1

How did CC(C)(C)c1ccc(CC(=O)N2CCC2(C)C(=O)NS(=O)(=O)c2cccc(OC(F)F)c2)cc1 (configuration not stated) do in these assays?
MBD2 DNA inh: -3; LEDGF integ inh: 0; UHRF1 MBD2 ctr: -1; TDP2 inh: 8; Rin1 Abl inh: 0

Results for Cc1ccc(S(=O)(=O)NC[C@H]2CN(S(=O)(=O)c3ccc(C)cc3)[C@@H](Cc3ccccc3)CO2)cc1 ?
MBD2 DNA inh: 4; LEDGF integ inh: -4; UHRF1 MBD2 ctr: 5; TDP2 inh: -6

Results for N#C/C(=C\c1ccc([N+](=O)[O-])o1)C(=O)Nc1ccc(F)cc1 ?
MBD2 DNA inh: -1; LEDGF integ inh: 21*; UHRF1 MBD2 ctr: 1; TDP2 inh: 12; Rin1 Abl inh: -1; IN multimer act: 1; TRFRET interf: -3; IN-LEDGF confirm: 12

How did CC(C)CN(CC(C)C)C(=O)CSc1nc2cccnc2n1C do in these assays?
MBD2 DNA inh: -2; LEDGF integ inh: 0; UHRF1 MBD2 ctr: 0; TDP2 inh: 6

What do the screens show for `Clc1cccc(-c2ccc(C=Nc3ccc(N4CCOCC4)cc3)o2)c1Cl`?
MBD2 DNA inh: -5; LEDGF integ inh: 24*; UHRF1 MBD2 ctr: -1; TDP2 inh: 15; Rin1 Abl inh: -17; IN multimer act: 4; TRFRET interf: -20; IN-LEDGF confirm: 12

Results for CC(C)NC(=O)N(C)C[C@@H]1Oc2ccc(NC(=O)Nc3ccc(C(F)(F)F)cc3)cc2CC(=O)N([C@H](C)CO)C[C@@H]1C ?
MBD2 DNA inh: 2; LEDGF integ inh: 14*; UHRF1 MBD2 ctr: -2; TDP2 inh: 0; Rin1 Abl inh: -1; IN multimer act: 0; TRFRET interf: -2; IN-LEDGF confirm: -4

How did CCNc1nc(NCC)n2c(SCC(=O)Nc3ccc(OC)c(OC)c3)nnc2n1 do in these assays?
MBD2 DNA inh: 3; LEDGF integ inh: 4; UHRF1 MBD2 ctr: 7; TDP2 inh: -19; Rin1 Abl inh: -1

How did CC(=O)c1ccc(NC(=O)CSc2nnc(-c3ccco3)c(-c3ccco3)n2)cc1 do in these assays?
MBD2 DNA inh: -1; LEDGF integ inh: 35*; UHRF1 MBD2 ctr: 20; TDP2 inh: 7; Rin1 Abl inh: 0; IN multimer act: 12*; TRFRET interf: -44; IN-LEDGF confirm: 45*

Results for O=C(N/C=C/c1ccco1)NCc1ccccc1 ?
MBD2 DNA inh: 7; LEDGF integ inh: 28*; UHRF1 MBD2 ctr: 23*; TDP2 inh: 5; Rin1 Abl inh: 3; IN multimer act: 14*; TRFRET interf: -73; IN-LEDGF confirm: 44*

How did COc1ccc(C2C(C(C)=O)=C(C)N=c3s/c(=C\c4ccco4)c(=O)n32)c(OC)c1 (configuration not stated) do in these assays?
MBD2 DNA inh: -2; LEDGF integ inh: 15*; UHRF1 MBD2 ctr: -3; TDP2 inh: 1; Rin1 Abl inh: -1; IN multimer act: -1; TRFRET interf: 7; IN-LEDGF confirm: 0

How did N#Cc1c(NC(=O)COC(=O)C2CC3C=CC2C3)oc(-c2ccccc2)c1-c1ccccc1 (configuration not stated) do in these assays?
MBD2 DNA inh: 0; LEDGF integ inh: 18*; UHRF1 MBD2 ctr: 7; TDP2 inh: -8; Rin1 Abl inh: 0; IN multimer act: -2; TRFRET interf: 12; IN-LEDGF confirm: 1

What do the screens show for `C=CC[C@@H](CC(=O)N[C@@H](CO)Cc1ccccc1)C(=O)N[C@@H](COC(=O)[C@@H](CC=C)CC(=O)OC(C)(C)C)Cc1c[nH]c2ccccc12`?
MBD2 DNA inh: 1; LEDGF integ inh: -5; UHRF1 MBD2 ctr: 1; TDP2 inh: -3; Rin1 Abl inh: -3

Results for Cc1ccc(S(=O)(=O)N(C)c2ccccc2C(=O)Nc2c(F)cccc2F)cc1 ?
MBD2 DNA inh: -2; LEDGF integ inh: 36*; UHRF1 MBD2 ctr: 0; TDP2 inh: 7; Rin1 Abl inh: -1; IN multimer act: 1; TRFRET interf: -4; IN-LEDGF confirm: -7

What do the screens show for `O=c1[nH]c2cc3c(cc2cc1CN(Cc1cccnc1)Cc1nnnn1Cc1ccco1)OCCO3`?
MBD2 DNA inh: 11; LEDGF integ inh: 39*; UHRF1 MBD2 ctr: 34*; TDP2 inh: -8; Rin1 Abl inh: 4; IN multimer act: 14*; TRFRET interf: -72; IN-LEDGF confirm: 28*

How did C[C@@H]1CN([C@@H](C)CO)C(=O)Cc2cc(NC(=O)Nc3ccc(C(F)(F)F)cc3)ccc2O[C@@H]1CN(C)S(=O)(=O)c1ccc(Cl)cc1 do in these assays?
MBD2 DNA inh: -6; LEDGF integ inh: -1; UHRF1 MBD2 ctr: 0; TDP2 inh: -10; Rin1 Abl inh: 4

How did O=C(CCC(=O)c1ccccc1)Nc1ccccc1 do in these assays?
MBD2 DNA inh: 1; LEDGF integ inh: 14*; UHRF1 MBD2 ctr: 3; TDP2 inh: -9; Rin1 Abl inh: -1; IN multimer act: 0; TRFRET interf: 2; IN-LEDGF confirm: -1

How did Cn1c(NC(=O)c2ccco2)cc(=O)n(C)c1=O do in these assays?
MBD2 DNA inh: -4; LEDGF integ inh: 24*; UHRF1 MBD2 ctr: -3; TDP2 inh: 0; Rin1 Abl inh: -1; IN multimer act: 0; TRFRET interf: -1; IN-LEDGF confirm: -4

How did O=C(NCCNCc1ccc(F)cc1)c1ccco1 do in these assays?
MBD2 DNA inh: -3; LEDGF integ inh: 22*; UHRF1 MBD2 ctr: 1; TDP2 inh: 7; Rin1 Abl inh: 2; IN multimer act: 0; TRFRET interf: -2; IN-LEDGF confirm: -2

What do the screens show for `COCCN(C(=O)COC(=O)c1c(NC(C)=O)sc(C)c1C)c1c(N)n(Cc2ccccc2)c(=O)[nH]c1=O`?
MBD2 DNA inh: 0; LEDGF integ inh: -1; UHRF1 MBD2 ctr: -2; TDP2 inh: 10; Rin1 Abl inh: 1
